Published values of several laboratories.
Protocols differ between the studies behind these lines.
Target: Serine/threonine-protein kinase pim-3 (PIM3, Homo sapiens, UniProt Q86V86)

With Cc1cnc(Nc2ccc(C(=O)N3CCC(N4CCCC4)CC3)cc2)nc1-c1cc2ccccc2s1 the remaining binding was 60% (binding, competition with immobilised ligand; 1 µM).
N#CC1(c2ccccn2)CCN(Cc2cc(C(=O)N3CCCC3)c(=O)n3ccccc23)CC1 gave a remaining binding of 99% (cell-free assay, competition with immobilised ligand; 1 µM).
F[C@@H]1CCN(c2nccc(-c3cnn4ncccc34)n2)C1 gave a remaining binding of 100% (binding; 1 µM).
COc1ccc2c(O[C@@H]3C[C@H]4C(=O)N[C@]5(C(=O)O)CC5/C=C\CCCCC[C@H](NC(=O)OC5CCCC5)C(=O)N4C3)cc(-c3csc(NC(=O)C(C)C)n3)nc2c1C (stereo partly drawn) gave a remaining binding of 94% (cell-free assay, competition with immobilised ligand; 1 µM).
For COc1ncc2cc3ccccc3nc2c1C#N, the remaining binding was 79% (cell-free assay, competition with immobilised ligand; 5 µM).
For c1cncc(-c2cccc(Nc3nccc(NC4CCCCC4)n3)c2)c1, the remaining binding was 71% (binding, competition with immobilised ligand; 10 µM).
CN(CCCC(F)(F)F)c1nccc(-c2cnn3ncccc23)n1 has a remaining binding of 100% (binding; 1 µM).
O=C(NCCCN1CCOCC1)c1ccc(Nc2nccc(-c3cc4ccccc4s3)n2)cc1 gave a remaining binding of 91% (binding, competition with immobilised ligand; 1 µM).
C[C@@H]1CCN(c2nccc(-c3cnn4ncccc34)n2)C1 gave a remaining binding of 92% (binding; 1 µM).
O=C(NCCCN1CCOCC1)c1ccc(Nc2ncc(Cl)c(-c3ccc(Cl)s3)n2)cc1 gave a remaining binding of 100% (binding, competition with immobilised ligand; 1 µM).
C[C@@H](c1ccc(-n2cnc3c(N)ncnc32)cc1)N1CCc2nn(C)c(Cc3ccccc3)c2C1=O has a remaining binding of 90% (binding, competition with immobilised ligand; 0.1 µM).
With O=C(Nc1c[nH]nc1C(=O)NC1CCNCC1)c1cc(F)cc(F)c1 the remaining binding was 88% (binding, competition with immobilised ligand; 1 µM).
For COc1ccnn2ncc(-c3ccnc(N(C)C)n3)c12, the remaining binding was 81% (binding; 1 µM).
COc1ccc2c(c1)O[C@H](c1ccc(OC)c(OC)c1)C[C@@H]2NC(=O)C1(c2ccc3c(c2)OC(F)(F)O3)CC1 gave a remaining binding of 100% (cell-free assay, competition with immobilised ligand; 1 µM).
For CC(C)(C)c1ccc(-c2nc(CBr)nn2-c2cccc(O)c2)cc1, the remaining binding was 100% (cell-free assay, competition with immobilised ligand; 10 µM).
The remaining binding of Cc1nccc(COC(=O)N2C[C@@H]3[C@@H](CNC(=O)c4ccc5[nH]nnc5c4)[C@@H]3C2)n1 is reported as 97% (cell-free assay, competition with immobilised ligand; 1 µM).
CCN1CCN(Cc2ccc(C(=O)Nc3ccc(C)c(Oc4ccc5c(c4)CC(=O)N5)c3)cc2C(F)(F)F)CC1 gave a remaining binding of 100% (binding, competition with immobilised ligand; 1 µM).
For CN(C)c1nccc(-c2cnn3ncccc23)n1, the remaining binding was 56% (binding; 1 µM).
For CO[C@H]1CC[C@H](CNc2ccc(S(=O)(=O)NC(=O)c3ccc(N4CCN(CC5=C(c6ccc(Cl)cc6)CC(C)(C)CC5)CC4)cc3Oc3cnc4[nH]ccc4c3)cc2[N+](=O)[O-])CC1, the remaining binding was 74% (cell-free assay, competition with immobilised ligand; 1 µM).
The remaining binding of COc1cnc(Nc2cccc(S(N)(=O)=O)c2)nc1N1CCN(c2ccccc2)C(=O)C1 is reported as 100% (binding, competition with immobilised ligand; 1 µM).
With CCCOc1ccc([C@@H]2[C@@H](C(=O)O)[C@H](c3ccc4c(c3)OCO4)CN2CC(=O)Nc2c(CC)cccc2CC)cc1 the remaining binding was 95% (cell-free assay, competition with immobilised ligand; 1 µM).
For C[C@@H]1CN(c2ccc3ncc(-c4ccc5[nH]nc(C6CC6)c5c4)n3n2)C[C@H](C)O1, the remaining binding was 81% (binding, competition with immobilised ligand; 50 nM).
With C[C@H](c1cccc(C#N)c1)n1cc(Cl)cc(C(N)=O)c1=N the remaining binding was 100% (cell-free assay, competition with immobilised ligand; 1 µM).
N[C@@H]1CCN(c2nccc(-c3cnn4ncccc34)n2)C1 has a remaining binding of 100% (binding; 1 µM).
